Data as given in PMC7065716 (International Journal of Nanomedicine, 2020).
“And” between values parts separate entries of the source, which are not always exact repeats. Equal entries are not always repeated. Structures can show the parent of a compound that is named as a salt. Each block holds one compound with its values, some of them ahead of it.

Columns and labels:
In vitro DH release = assay type: physicochemical; settings: dialysis bag, pH 5.5, 37 °C
Method in brief: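 Formulation or free drug solution (3 mg drug equivalent) held in a cellophane dialysis bag (MWCO 12,000) wrapped on a cylinder. Bag placed in 30 mL PBS, pH 5.5, at 37 ± 0.5 °C, stirred 50 rpm. 3 mL sampled at 1, 2, 3, 5, 6, 7 and 8 h and replaced. UV read at 292 nm. Run in triplicate, mean ± SD, cumulative % released.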

CFA-induced RA in rats [1] = test: CFA-induced RA in rats: histopathology of knee joints, spleen and liver; assay type: in vivo, female Wister albino rats; settings: H&E
Method in brief: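 CFA (0.4 mL) injected subcutaneously into hind-limb plantar surface on days 1, 4 and 7 in female rats, 180–200 g, 8 per group. From day 13 to 27: topical gel 1 g/day on 4 cm2 shaved dorsum, oral 10 mg/kg/day, or reference oral drug 0.1 mg/kg/day. On day 28, under pentobarbitone 50 mg/kg i.p., three knee joints per group plus spleen and liver fixed in 10% formalin saline for 24 h, H&E-stained and read by pathologist.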

IL-6 = test: CFA-induced RA in rats: serum IL-6; assay type: in vivo, female Wister albino rats; settings: treated day 13-27, serum day 28, listed as oral DH
Method in brief: (§1)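 Arthritis induced as three 0.4 mL subcutaneous plantar CFA injections (days 1, 4, 7); treatments given days 13–27 as topical gel 1 g/day on 4 cm2 shaved dorsum or oral 10 mg/kg/day. Eight rats per group. Day 28, 24 h after last dose, retro-orbital blood under diethyl ether; serum separated at 3000 rpm for 30 min, stored −20°C, assayed by ELISA kit. One-way ANOVA with Tukey test.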

[2] = system: cartilage oligomeric matrix protein (COMP); test: CFA-induced RA in rats: serum COMP; assay type: in vivo, female Wister albino rats; settings: treated day 13-27, serum day 28
Method in brief: as §1

[3] = Pharmacokinetic analysis in rats; assay type: in vivo; settings: Wister albino, rat, plasma, 10 mg/kg
Method in brief: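 Rats (200–250 g, six per group) fasted 10 h, then dosed 10 mg/kg by oral gavage or as 1 g gel on 4 cm2 shaved dorsum. Retro-orbital blood (0.5 mL, heparinized) taken 0.25–24 h; plasma stored −20°C. Plasma spiked with internal standard, extracted with tert-butyl methyl ether, reconstituted in acetonitrile:0.1% formic acid (80:20), analysed by LC-MS/MS on C18. Non-compartmental analysis; AUC by trapezoidal rule.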

CFA-induced RA in rats [4] = test: CFA-induced RA in rats: radiographic analysis; assay type: in vivo, female Wister albino rats; settings: day 28
[5] = system: anti-cyclic citrullinated peptide antibody (anti-CCP); test: CFA-induced RA in rats: serum anti-CCP; assay type: in vivo, female Wister albino rats; settings: treated day 13-27, serum day 28
Method in brief: as §1

Ex vivo skin permeation = assay type: in vitro ADME, rat
Method in brief: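 Franz cell, 5.0 cm2 permeation area, 100 mL distilled-water receiver. Shaved rat skin mounted stratum corneum up. Donor: vesicle formulation equivalent to 3 mg drug, or drug solution as control. Run at 37 ± 2 °C, 100 rpm, 24 h, sampling at 1–24 h with medium replaced. UV read at 292. Lag time from x-intercept of the linear portion of the cumulative µg/cm2-versus-time plot; Jss (µg/cm2/h) and Kp (cm/h) calculated.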

[6] = cited from earlier work

DH released in the first 3 h (In vitro DH release): approximately 95%
AUC(0-inf) ([3]; oral): 734 ng·h/mL
Cmax ([3]; oral): 198 ng/mL
AUC(0-inf) ([3]; po): 734 ± 51.1 ng·h/mL
AUC(0-t) ([3]; po): 701 ± 25.8 ng·h/mL
Cmax ([3]; po): 198 ± 16.4 ng/mL
MRT ([3]; po): 5.74 ± 1.56 h
Tmax ([3]; po): 1.5 ± 0.06 h
half-life ([3]; po): 5.46 ± 2.87 h
Papp (Ex vivo skin permeation; rat): 0.944 ×10⁻⁶ cm/s
Lag Time (Ex vivo skin permeation; rat skin, Franz cell): 91.10 ± 20.67 min
Y5: Q24, cumulative amount permeated/unit area in 24 h (Ex vivo skin permeation; rat skin, Franz cell, 37 °C, 24 h): 135.6±17.0 µg/cm2
Jss (drug flux, steady state) (Ex vivo skin permeation; rat skin, Franz cell, listed as DH solution): 5.6±0.7 µg/cm2.h and 5.65± 0.71 µg/cm2.h
SMILES: CN(C)[C@@H](CCOc1cccc2ccccc12)c1ccccc1 [DH, Dapoxetine hydrochloride]
knee joint histopathology (CFA-induced RA in rats [1]): rough cerrated articular surface
liver histopathology (CFA-induced RA in rats [1]): marked congestion of central veins
spleen histopathology (CFA-induced RA in rats [1]): marked activation in the macrophage in the white pulb
IL-6 (serum) (IL-6): no significant effect
COMP (serum) [2]: 70.30 ± 5.73^a, b, c, d, e pg/mL
radiographic findings (CFA-induced RA in rats [4]): significant and comparable inhibition of soft tissues swelling
Anti-CCP (serum) [5]: 4.64 ± 0.15^a, b, c, d, e ng/mL
elimination half-life [6]: 1.31 h

SMILES: CN(Cc1cnc2nc(N)nc(N)c2n1)c1ccc(C(=O)N[C@@H](CCC(=O)O)C(=O)O)cc1 [MTX, methotrexate]
radiographic findings (CFA-induced RA in rats [4]): almost normal soft tissue with disappearance of inflammatory signs
Anti-CCP (serum) [5]: 4.00 ± 0.03^a, b, c ng/mL
